# Results reported in ChEMBL document CHEMBL4043301, “Tetrahydroquinoline Ring as a Versatile Bioisostere of Tetralin for Melatonin Receptor Ligands” (J Med Chem, 2018).
# Columns and labels:
# [1] = molecular target: T1, Melatonin receptor type 1A (Homo sapiens, UniProt P48039); assay: Displacement of 2-[125I]-Iodomelatonin from human MT1 receptor expressed in CHO cell membranes after 120 mins by filter binding method
# Procedure, shortened: (§1)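 Membranes from CHO cells stably expressing human MT1 or MT2 were incubated with 20 pM 2-[125I]-iodomelatonin and test drug in 50 mM Tris-HCl pH 7.4, 5 mM MgCl2, for 120 min at 37 °C. Nonspecific binding was set with 1 µM melatonin. Filtration onto PEI-soaked GF/B filters. Seven concentrations in duplicate gave IC50, converted to Ki by Cheng-Prusoff. Ki is the geometric mean of ≥2 experiments.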
# Homo sapiens = species: Homo sapiens; assay: Selectivity ratio of Ki for human MT1 receptor to Ki for human MT2 receptor
# [2] = molecular target: T2, Melatonin receptor type 1B (Homo sapiens, UniProt P49286); assay: Displacement of 2-[125I]-Iodomelatonin from human MT2 receptor expressed in CHO cell membranes after 120 mins by filter binding method; procedure, shortened: as §1
# T2 sequence (P49286 whole entry): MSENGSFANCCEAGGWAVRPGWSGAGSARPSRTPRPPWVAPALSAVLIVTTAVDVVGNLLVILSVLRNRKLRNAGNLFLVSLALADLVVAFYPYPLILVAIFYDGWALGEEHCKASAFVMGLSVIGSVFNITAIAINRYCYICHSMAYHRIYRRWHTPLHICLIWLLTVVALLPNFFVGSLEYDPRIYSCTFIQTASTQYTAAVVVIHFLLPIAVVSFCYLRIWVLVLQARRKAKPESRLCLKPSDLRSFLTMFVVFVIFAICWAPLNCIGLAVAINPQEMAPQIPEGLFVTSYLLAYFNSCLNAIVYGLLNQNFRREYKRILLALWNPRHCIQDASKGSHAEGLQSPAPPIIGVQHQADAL
# [3] = molecular target: T3, Melatonin receptor type 1B (Homo sapiens) (UniProt P49286); assay: (§2) Intrinsic activity at human MT2 receptor expressed in CHO cell membranes after 1 hr by [35S]GTPgammaS binding assay; type: functional
# T3 sequence (whole entry): T2 sequence (P49286 whole entry)
# Procedure, shortened: (§3)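 CHO-MT1 or MT2 membranes (20 µg/mL) were incubated with drug and 0.2 nM [35S]GTPγS for 1 h at room temperature. Buffer was 20 mM HEPES pH 7.4, 100 mM NaCl, 3 µM GDP, 3 mM MgCl2, 20 µg/mL saponin. Nonspecific binding was set with 10 µM GTPγS, followed by filtration. Seven concentrations in duplicate gave Emax, relative to 1 µM melatonin. Emax is the arithmetic mean ± SEM of ≥2 experiments.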
# [4] = molecular target: T1, Melatonin receptor type 1A; assay: Intrinsic activity at human MT1 receptor expressed in CHO cell membranes after 1 hr by [35S]GTPgammaS binding assay; type: functional; procedure, shortened: as §3
# [5] = molecular target: T2, Melatonin receptor type 1B; assay: as §2; type: functional; procedure, shortened: as §3
# T1 sequence (P48039 whole entry): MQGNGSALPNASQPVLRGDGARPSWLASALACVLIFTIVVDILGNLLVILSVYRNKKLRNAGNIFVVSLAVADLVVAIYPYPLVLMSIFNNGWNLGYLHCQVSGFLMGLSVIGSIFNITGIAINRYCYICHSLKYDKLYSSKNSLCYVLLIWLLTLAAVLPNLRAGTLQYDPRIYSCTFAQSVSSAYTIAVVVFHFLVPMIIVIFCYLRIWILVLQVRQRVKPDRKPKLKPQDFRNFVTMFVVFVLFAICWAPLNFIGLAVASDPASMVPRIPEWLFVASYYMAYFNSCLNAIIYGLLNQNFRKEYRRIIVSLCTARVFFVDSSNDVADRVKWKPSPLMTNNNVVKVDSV
Ki [1] [nM],Ratio Ki (Homo sapiens),Ki [2] [nM],Emax [3] [%],Emax [4] [%],EC50 [5] [nM],EC50 [4] [nM],Structure (SMILES)
430,3.9,110,–,–,–,–,CC(=O)NCC1CNc2ccccc2C1 (racemic)
28,7.4,3.8,30,16,–,–,CCC(=O)NCC1=C(c2ccccc2)c2ccccc2CC1
83,5.5,15,32,–,10,> 10000,CC(=O)NCC1Cc2ccccc2N(C)C1 (racemic)
2.4 to 3,–,0.3 to 1.2,–,–,> 10000,> 10000,CC(=O)NCC1Cc2ccccc2N(c2ccccc2)C1 (racemic) [listing 1 of 2 here]
3.02,–,1.38,–,–,–,–,"CC(=O)NCC1Cc2ccccc2N(c2ccccc2)C1 (single isomer, unassigned; (-)) [listing 1 of 2 here]"
20,20,1,59,–,7,> 10000,CCN1CC(CNC(C)=O)Cc2ccccc21 (racemic)
62,270,0.23,78,61,–,–,CCC(=O)NC[C@@H]1CCc2ccccc2[C@H]1c1ccccc1 (racemic)
–,–,–,29,30,–,–,"CC(=O)NCC1Cc2ccccc2N(c2ccccc2)C1 (single isomer, unassigned; (-)) [listing 2 of 2 here]"
–,10,–,10,27,–,–,CC(=O)NCC1Cc2ccccc2N(c2ccccc2)C1 (racemic) [listing 2 of 2 here]
3.5,16,0.22,75,56,–,–,CCC(=O)NC[C@@H]1CCc2ccccc2[C@@H]1c1ccccc1 (racemic)
892,149,6,–,–,> 10000,–,CCC(=O)NC1Cc2ccccc2N(Cc2ccccc2)C1 (racemic)
3.4,7.1,0.48,75,82,–,–,CCC(=O)NC[C@@H]1CN(C)c2ccccc2[C@@H]1c1ccccc1 (racemic)
22,11,2,41,29,1,20,CCC(=O)NC1Cc2ccccc2N(c2ccccc2)C1 (racemic)
59,59,1,28,–,3,–,CC(=O)NCC1Cc2ccccc2N(Cc2ccccc2)C1 (racemic)
246,5.2,47,47,–,80,–,CC(=O)NCC1Cc2ccccc2N(CCc2ccccc2)C1 (racemic)
–,–,–,5,25,–,–,CC(=O)NCC1Cc2ccccc2N(c2ccccc2)C1 (stereo in doubt; (+)-15e) [listing 1 of 2 here]
1.58,–,0.78,–,–,–,–,CC(=O)NCC1Cc2ccccc2N(c2ccccc2)C1 (stereo in doubt; (+)-15e) [listing 2 of 2 here]
